Source: ChEMBL document CHEMBL5724801, “EUbOPEN Chemogenomics Library - Multiplex” (2024)
“And” between values parts separate entries of the source, which are not always exact repeats. Equal entries are not always repeated.

Test system: HEK-293T
Assay: Multiplex assay against HEK293T
Assay type: toxicity, cell-based
Conditions: human
How it was run: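 Phenotypes for tubulin, mitochondrial mass and membrane permeability are expressed as per cents of healthy-nucleus cells. Cells were stained live at seeding with Hoechst33342, BioTracker Green Microtubule Cytoskeleton Dye, MitoTracker Red and Annexin V Alexa Fluor 680, then imaged after compound addition on a CQ1 microscope at 37°C and 5% CO2. Machine-learning gating in CellPathfinder separated Hoechst high-intensity objects from normal cells, divided normal cells by nuclear state (healthy, pyknosed, fragmented) and divided pyknosed cells into mitotic or apoptotic.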

[1] = 12 h, 1 µM, compound concentration 1 uM
[2] = 12 h, 10 µM, compound concentration 10 uM
[3] = 24 h, 1 µM, compound concentration 1 uM
[4] = 24 h, 10 µM, compound concentration 10 uM
[5] = 48 h, 1 µM, compound concentration 1 uM
[6] = 48 h, 10 µM, compound concentration 10 uM

SMILES: Cn1cnc(-c2cnc(O[C@H]3CCN(C(=O)Cc4ccc(OC(F)(F)F)cc4)C[C@H]3F)c(C(N)=O)c2)c1
- Population Hoechst High Intensity Objects (%) [1]: 0.47% and 4.71%
- Population Mitotic Cells (%) [1]: 91.23% and 91.04%
- Population Normal (%) [1]: 99.53% and 95.29%
- Population Pyknosed Nuclei (%) [1]: 40.24% and 73.63%
- Total Cell Count [1]: 191
- Population Hoechst High Intensity Objects (%) [2]: 0.68% and 0.69%
- Population Mitotic Cells (%) [2]: 87.04% and 85.37%
- Population Normal (%) [2]: 99.32% and 99.31%
- Population Pyknosed Nuclei (%) [2]: 55.29% and 86.01%
- Total Cell Count [2]: 144
- Population Healthy Nuclei (%) [3]: 76.21% and 29.41%
- Population Hoechst High Intensity Objects (%) [3]: 0.45% and 3.61%
- Population Mitotic Cells (%) [3]: 88.44% and 91.13%
- Population Normal (%) [3]: 99.55% and 96.39%
- Population Pyknosed Nuclei (%) [3]: 22.27% and 66.31%
- Population Hoechst High Intensity Objects (%) [4]: 0.8% and 0%
- Population Mitotic Cells (%) [4]: 68.57% and 83.33%
- Population Normal (%) [4]: 99.2% and 100%
- Population Pyknosed Nuclei (%) [4]: 37.84% and 76.43%
- Total Cell Count [4]: 373 and 157
- Population Healthy Nuclei (%) [5]: 86.49% and 68.91%
- Population Hoechst High Intensity Objects (%) [5]: 0% and 0.42%
- Population Mitotic Cells (%) [5]: 89.54% and 83.58%
- Population Normal (%) [5]: 100% and 99.58%
- Population Pyknosed Nuclei (%) [5]: 10.34% and 28.15%
- Population Healthy Nuclei (%) [6]: 80.81% and 60.93%
- Population Hoechst High Intensity Objects (%) [6]: 0% and 2.27%
- Population Mitotic Cells (%) [6]: 82.61% and 79.27%
- Population Normal (%) [6]: 100% and 97.73%
- Population Pyknosed Nuclei (%) [6]: 16.11% and 38.14%
